Test results taken from ChEMBL document CHEMBL1255287, “Induction of L1 and L2 beta-lactamase production in Stenotrophomonas maltophilia is dependent on an AmpR-type regulator” (2008).
In brackets after ≈: the same amount, converted by molar mass. One block for each compound: values may come before it. Activity calls are given as the source filed them. The calls are words filed in the database; no cut-off is given here.

Legend:
[1] = test system: Stenotrophomonas maltophilia; assay: Induction of beta-lactamase L1 expression in Stenotrophomonas maltophilia K279a at 5 to 20 mg/L after 2 hrs […]; format: functional, organism-based
Outline: (§1)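 Cells at OD600 0.4 grown 2 h with inducer at the stated concentration. Nitrocefin-hydrolysing activity measured in cell extracts, total first, then L2 alone after adding EDTA to 100 μM (inhibits L1). L1 = total − L2. Specific activity divided by that of an identically treated uninduced culture gives fold induction. Mean of three experiments.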

[2] = test system: Stenotrophomonas maltophilia; assay: Induction of beta-lactamase L2 expression in Stenotrophomonas maltophilia K279a at 5 to 20 mg/L after 2 hrs […]; format: functional, organism-based; outline: as §1
[3] = test system: Stenotrophomonas maltophilia; assay: Antimicrobial activity against Stenotrophomonas maltophilia K279a expressing beta-lactamase L1 and L2 by agar dilution method; format: functional
Outline: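 MICs by BSAC standard agar dilution on Mueller-Hinton agar against wild-type K279a and its ampR frameshift derivative.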

[4] = test system: Stenotrophomonas maltophilia; assay: Antimicrobial activity against Stenotrophomonas maltophilia K279a harboring -121 frameshift mutation in ampR gene by agar dilution method; format: functional
Outline: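 MICs by BSAC standard agar dilution on Mueller-Hinton agar against S. maltophilia K279a carrying a frameshift-disrupted ampR (ampRFS); values in mg/liter.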

[5] = test system: Stenotrophomonas maltophilia; assay: Induction of beta-lactamase L1 expression in Stenotrophomonas maltophilia M1 mutant assessed as L1 activity at 10 mg/L after 2 hrs by […] method; format: functional
Outline: (§2)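 Nutrient broth cultures were grown to OD600 0.4, then exposed to 10 mg/liter imipenem as inducer for 2 h. Uninduced cultures were grown to OD600 0.6. Total nitrocefin-hydrolysing specific activity of cell extracts was read spectrophotometrically, then reassayed after adding EDTA to 100 μM to inhibit L1. Values are percent L1 or L2 of total activity, as means of three experiments.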

[6] = test system: Stenotrophomonas maltophilia; assay: Induction of beta-lactamase L2 expression in Stenotrophomonas maltophilia M1 mutant assessed as L2 activity at 10 mg/L after 2 hrs by […] method; format: functional; outline: as §2
[7] = test system: Stenotrophomonas maltophilia; assay: Induction of beta-lactamase L1 expression in Stenotrophomonas maltophilia M2 mutant assessed as L1 activity at 10 mg/L after 2 hrs by […] method; format: functional; outline: as §2
[8] = test system: Stenotrophomonas maltophilia; assay: Induction of beta-lactamase L2 expression in Stenotrophomonas maltophilia M2 mutant assessed as L2 activity at 10 mg/L after 2 hrs by […] method; format: functional; outline: as §2
[9] = test system: Stenotrophomonas maltophilia; assay: Induction of beta-lactamase L1 expression in Stenotrophomonas maltophilia K279a at 0.1 to 0.8 mg/L after 2 hrs […]; format: functional, organism-based; outline: as §1
[10] = test system: Stenotrophomonas maltophilia; assay: Induction of beta-lactamase L2 expression in Stenotrophomonas maltophilia K279a at 0.1 to 0.8 mg/L after 2 hrs […]; format: functional, organism-based; outline: as §1

Activity [1]: Active
Activity [2]: Active
SMILES: CO[C@@]1(NC(=O)Cc2cccs2)C(=O)N2C(C(=O)O)=C(COC(N)=O)CS[C@@H]21

SMILES: CC1(C)S[C@@H]2[C@H](NC(=O)[C@H](N)c3ccccc3)C(=O)N2[C@H]1C(=O)O [AMPICILLIN]
MIC [3]: 2050 µg/mL (≈ 5860 µM)
MIC [4]: 8 µg/mL

SMILES: CO/N=C(\C(=O)N[C@@H]1C(=O)N2C(C(=O)O)=C(COC(C)=O)CS[C@H]12)c1csc(N)n1 [CEFOTAXIME]
MIC [3]: 1020 µg/mL (≈ 2250 µM)
MIC [4]: < 4 µg/mL

SMILES: CC(C)(O/N=C(\C(=O)N[C@@H]1C(=O)N2C(C(=O)[O-])=C(C[n+]3ccccc3)CS[C@H]12)c1csc(N)n1)C(=O)O [CEFTAZIDIME]
MIC [3]: 128 µg/mL (≈ 234 µM)
MIC [4]: < 4 µg/mL

SMILES: C[C@@H](O)[C@H]1C(=O)N2C(C(=O)O)=C(SCCNC=N)C[C@H]12 [IMIPENEM ANHYDROUS]
MIC [3]: 64 µg/mL (≈ 214 µM)
MIC [4]: < 4 µg/mL
Activity [5]: 66%
Activity [6]: 34%
Activity [7]: 61%
Activity [8]: 39%
Activity [9]: Active
Activity [10]: Active

SMILES: C[C@@H](O)[C@H]1C(=O)N2C(C(=O)O)=C(S[C@@H]3CN[C@H](C(=O)N(C)C)C3)[C@H](C)[C@H]12 [MEROPENEM]
MIC [3]: 64 µg/mL (≈ 167 µM)
MIC [4]: < 4 µg/mL

SMILES: CCN1CCN(C(=O)N[C@@H](C(=O)N[C@@H]2C(=O)N3[C@@H]2SC(C)(C)[C@@H]3C(=O)O)c2ccccc2)C(=O)C1=O [PIPERACILLIN]
MIC [3]: 2050 µg/mL (≈ 3960 µM)
MIC [4]: 32 µg/mL
